Reference: publication PMC10582670 (Clinical and Translational Science, 2023)
“And” between values parts separate entries of the source, which are not always exact repeats. Equal entries are not always repeated.

Tested on: healthy volunteers
Assay: Safety and tolerability
Assay type: in vivo, human
Outline: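 Healthy volunteers aged 18–55 y, BMI 18–30 kg/m², randomised double-blind 8:2 to once-daily oral drug or placebo for up to 14 days, with follow-up visits on days 21 and 42. Treatment-emergent AEs coded with MedDRA 23.1 and graded with the WHO toxicity scale, alongside ECGs, laboratory tests and vital signs. The safety population was all subjects receiving at least one dose.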

Compound: O=C(c1nc2n(n1)[C@H](c1ccccc1)C[C@@H]2F)C1CC1 [GDC‐8264]
- No. of TEAEs (MAD 50 mg q.d., n = 5): 10
- No. of deaths (MAD 50 mg q.d., n = 5): 0 no. of subjects (%)
- No. of subjects with at least one Related TEAE (MAD 50 mg q.d., n = 5): 3 (60.0) no. of subjects (%)
- No. of subjects with at least one Serious TEAE (MAD 50 mg q.d., n = 5): 0 no. of subjects (%)
- No. of subjects with at least one TEAE (MAD 50 mg q.d., n = 5): 3 (60.0) no. of subjects (%)
- No. of subjects withdrawn from study due to a TEAE (MAD 50 mg q.d., n = 5): 0 no. of subjects (%)
- TEAE Abdominal pain (MAD 50 mg q.d., n = 5): 0 no. of subjects (%)
- TEAE Back pain (MAD 50 mg q.d., n = 5): 0 no. of subjects (%)
- TEAE Catheter site pain (MAD 50 mg q.d., n = 5): 0 no. of subjects (%)
- TEAE Dermatitis contact (MAD 50 mg q.d., n = 5): 0 no. of subjects (%)
- TEAE Diarrhea (MAD 50 mg q.d., n = 5): 1 (20.0) no. of subjects (%)
- TEAE Dizziness (MAD 50 mg q.d., n = 5): 0 no. of subjects (%)
- TEAE Dyspepsia (MAD 50 mg q.d., n = 5): 1 (20.0) no. of subjects (%)
- TEAE Gastrointestinal sounds abnormal (MAD 50 mg q.d., n = 5): 0 no. of subjects (%)
- TEAE Gingivitis (MAD 50 mg q.d., n = 5): 0 no. of subjects (%)
- TEAE Headache (MAD 50 mg q.d., n = 5): 0 no. of subjects (%)
- TEAE Medical device site dermatitis (MAD 50 mg q.d., n = 5): 0 no. of subjects (%)
- TEAE Myalgia (MAD 50 mg q.d., n = 5): 0 no. of subjects (%)
- TEAE Nausea (MAD 50 mg q.d., n = 5): 0 no. of subjects (%)
- TEAE Presyncope (MAD 50 mg q.d., n = 5): 0 no. of subjects (%)
- TEAE Somnolence (MAD 50 mg q.d., n = 5): 0 no. of subjects (%)
- No. of TEAEs (MAD 100 mg q.d., n = 7): 32
- No. of deaths (MAD 100 mg q.d., n = 7): 0 no. of subjects (%)
- No. of subjects with at least one Related TEAE (MAD 100 mg q.d., n = 7): 5 (71.4) no. of subjects (%)
- No. of subjects with at least one Serious TEAE (MAD 100 mg q.d., n = 7): 0 no. of subjects (%)
- No. of subjects with at least one TEAE (MAD 100 mg q.d., n = 7): 7 (100) no. of subjects (%)
- No. of subjects withdrawn from study due to a TEAE (MAD 100 mg q.d., n = 7): 0 no. of subjects (%)
- TEAE Abdominal pain (MAD 100 mg q.d., n = 7): 2 (28.6) no. of subjects (%)
- TEAE Back pain (MAD 100 mg q.d., n = 7): 0 no. of subjects (%)
- TEAE Catheter site pain (MAD 100 mg q.d., n = 7): 2 (28.6) no. of subjects (%)
- TEAE Dermatitis contact (MAD 100 mg q.d., n = 7): 1 (14.3) no. of subjects (%)
- TEAE Diarrhea (MAD 100 mg q.d., n = 7): 2 (28.6) no. of subjects (%)
- TEAE Dizziness (MAD 100 mg q.d., n = 7): 2 (28.6) no. of subjects (%)
- TEAE Dyspepsia (MAD 100 mg q.d., n = 7): 0 no. of subjects (%)
- TEAE Gastrointestinal sounds abnormal (MAD 100 mg q.d., n = 7): 1 (14.3) no. of subjects (%)
- TEAE Gingivitis (MAD 100 mg q.d., n = 7): 2 (28.6) no. of subjects (%)
- TEAE Headache (MAD 100 mg q.d., n = 7): 2 (28.6) no. of subjects (%)
- TEAE Medical device site dermatitis (MAD 100 mg q.d., n = 7): 0 no. of subjects (%)
- TEAE Myalgia (MAD 100 mg q.d., n = 7): 0 no. of subjects (%)
- TEAE Nausea (MAD 100 mg q.d., n = 7): 1 (14.3) no. of subjects (%)
- TEAE Presyncope (MAD 100 mg q.d., n = 7): 1 (14.3) no. of subjects (%)
- TEAE Somnolence (MAD 100 mg q.d., n = 7): 3 (42.9) no. of subjects (%)
- No. of TEAEs (MAD All GDC-8264, n = 12): 42
- No. of deaths (MAD All GDC-8264, n = 12): 0 no. of subjects (%)
- No. of subjects with at least one Related TEAE (MAD All GDC-8264, n = 12): 8 (66.7) no. of subjects (%)
- No. of subjects with at least one Serious TEAE (MAD All GDC-8264, n = 12): 0 no. of subjects (%)
- No. of subjects with at least one TEAE (MAD All GDC-8264, n = 12): 10 no. of subjects (%) and 10 (83.3) no. of subjects (%)
- No. of subjects withdrawn from study due to a TEAE (MAD All GDC-8264, n = 12): 0 no. of subjects (%)
- TEAE Abdominal pain (MAD All GDC-8264, n = 12): 2 (16.7) no. of subjects (%)
- TEAE Back pain (MAD All GDC-8264, n = 12): 0 no. of subjects (%)
- TEAE Catheter site pain (MAD All GDC-8264, n = 12): 2 (16.7) no. of subjects (%)
- TEAE Dermatitis contact (MAD All GDC-8264, n = 12): 1 (8.3) no. of subjects (%)
- TEAE Diarrhea (MAD All GDC-8264, n = 12): 3 (25.0) no. of subjects (%)
- TEAE Dizziness (MAD All GDC-8264, n = 12): 2 (16.7) no. of subjects (%)
- TEAE Dyspepsia (MAD All GDC-8264, n = 12): 1 (8.3) no. of subjects (%)
- TEAE Gastrointestinal sounds abnormal (MAD All GDC-8264, n = 12): 1 (8.3) no. of subjects (%)
- TEAE Gingivitis (MAD All GDC-8264, n = 12): 2 (16.7) no. of subjects (%)
- TEAE Headache (MAD All GDC-8264, n = 12): 2 (16.7) no. of subjects (%)
- TEAE Medical device site dermatitis (MAD All GDC-8264, n = 12): 0 no. of subjects (%)
- TEAE Myalgia (MAD All GDC-8264, n = 12): 0 no. of subjects (%)
- TEAE Nausea (MAD All GDC-8264, n = 12): 1 (8.3) no. of subjects (%)
- TEAE Presyncope (MAD All GDC-8264, n = 12): 1 (8.3) no. of subjects (%)
- TEAE Somnolence (MAD All GDC-8264, n = 12): 3 (25.0) no. of subjects (%)
- No. of TEAEs (SAD (fasted) 5 mg, n = 6): 6
- No. of deaths (SAD (fasted) 5 mg, n = 6): 0 no. of subjects (%)
- No. of subjects with at least one Related TEAE (SAD (fasted) 5 mg, n = 6): 0 no. of subjects (%)
- No. of subjects with at least one Serious TEAE (SAD (fasted) 5 mg, n = 6): 0 no. of subjects (%)
- No. of subjects with at least one TEAE (SAD (fasted) 5 mg, n = 6): 5 (83.3) no. of subjects (%)
- No. of subjects withdrawn from study due to a TEAE (SAD (fasted) 5 mg, n = 6): 0 no. of subjects (%)
- TEAE Abdominal pain (SAD (fasted) 5 mg, n = 6): 1 (16.7) no. of subjects (%)
- TEAE Back pain (SAD (fasted) 5 mg, n = 6): 0 no. of subjects (%)
- TEAE Catheter site pain (SAD (fasted) 5 mg, n = 6): 1 (16.7) no. of subjects (%)
- TEAE Dermatitis contact (SAD (fasted) 5 mg, n = 6): 1 (16.7) no. of subjects (%)
- TEAE Diarrhea (SAD (fasted) 5 mg, n = 6): 0 no. of subjects (%)
- TEAE Dizziness (SAD (fasted) 5 mg, n = 6): 0 no. of subjects (%)
- TEAE Dyspepsia (SAD (fasted) 5 mg, n = 6): 1 (16.7) no. of subjects (%)
- TEAE Gastrointestinal sounds abnormal (SAD (fasted) 5 mg, n = 6): 0 no. of subjects (%)
- TEAE Gingivitis (SAD (fasted) 5 mg, n = 6): 0 no. of subjects (%)
- TEAE Headache (SAD (fasted) 5 mg, n = 6): 1 (16.7) no. of subjects (%)
- TEAE Medical device site dermatitis (SAD (fasted) 5 mg, n = 6): 0 no. of subjects (%)
- TEAE Myalgia (SAD (fasted) 5 mg, n = 6): 0 no. of subjects (%)
- TEAE Nausea (SAD (fasted) 5 mg, n = 6): 0 no. of subjects (%)
- TEAE Presyncope (SAD (fasted) 5 mg, n = 6): 0 no. of subjects (%)
- TEAE Somnolence (SAD (fasted) 5 mg, n = 6): 0 no. of subjects (%)
- No. of TEAEs (SAD (fasted) 25 mg, n = 6): 6
- No. of deaths (SAD (fasted) 25 mg, n = 6): 0 no. of subjects (%)
- No. of subjects with at least one Related TEAE (SAD (fasted) 25 mg, n = 6): 0 no. of subjects (%)
- No. of subjects with at least one Serious TEAE (SAD (fasted) 25 mg, n = 6): 0 no. of subjects (%)
- No. of subjects with at least one TEAE (SAD (fasted) 25 mg, n = 6): 4 (66.7) no. of subjects (%)
- No. of subjects withdrawn from study due to a TEAE (SAD (fasted) 25 mg, n = 6): 0 no. of subjects (%)
- TEAE Abdominal pain (SAD (fasted) 25 mg, n = 6): 1 (16.7) no. of subjects (%)
- TEAE Back pain (SAD (fasted) 25 mg, n = 6): 0 no. of subjects (%)
- TEAE Catheter site pain (SAD (fasted) 25 mg, n = 6): 0 no. of subjects (%)
- TEAE Dermatitis contact (SAD (fasted) 25 mg, n = 6): 0 no. of subjects (%)
- TEAE Diarrhea (SAD (fasted) 25 mg, n = 6): 0 no. of subjects (%)
- TEAE Dizziness (SAD (fasted) 25 mg, n = 6): 0 no. of subjects (%)
- TEAE Dyspepsia (SAD (fasted) 25 mg, n = 6): 0 no. of subjects (%)
- TEAE Gastrointestinal sounds abnormal (SAD (fasted) 25 mg, n = 6): 0 no. of subjects (%)
- TEAE Gingivitis (SAD (fasted) 25 mg, n = 6): 0 no. of subjects (%)
- TEAE Headache (SAD (fasted) 25 mg, n = 6): 2 (33.3) no. of subjects (%)
- TEAE Medical device site dermatitis (SAD (fasted) 25 mg, n = 6): 0 no. of subjects (%)
- TEAE Myalgia (SAD (fasted) 25 mg, n = 6): 0 no. of subjects (%)
- TEAE Nausea (SAD (fasted) 25 mg, n = 6): 0 no. of subjects (%)
- TEAE Presyncope (SAD (fasted) 25 mg, n = 6): 1 (16.7) no. of subjects (%)
- TEAE Somnolence (SAD (fasted) 25 mg, n = 6): 0 no. of subjects (%)
